Reference: ChEMBL document CHEMBL4033786, “Discovery of Novel 1-Cyclopentenyl-3-phenylureas as Selective, Brain Penetrant, and Orally Bioavailable CXCR2 Antagonists” (J Med Chem, 2018)

What was measured:
[1] = Intrinsic clearance in dog hepatocytes; format: ADME, cell-based, Canis lupus familiaris, Hepatocyte
[2] = biological target: T1, C-X-C chemokine receptor type 2 (Homo sapiens, UniProt P25025); assay: Antagonist activity at TEV protease cleavage site linked GAL4-VP16-fused recombinant human CXCR2 expressed in cells assessed as inhibition of […] human CXCL1-stimulated beta-arrestin recruitment by CCF4-AM-fluorescence based FRET assay; format: cell-based; conditions: read-out: IC50
T1 sequence (P25025 whole entry): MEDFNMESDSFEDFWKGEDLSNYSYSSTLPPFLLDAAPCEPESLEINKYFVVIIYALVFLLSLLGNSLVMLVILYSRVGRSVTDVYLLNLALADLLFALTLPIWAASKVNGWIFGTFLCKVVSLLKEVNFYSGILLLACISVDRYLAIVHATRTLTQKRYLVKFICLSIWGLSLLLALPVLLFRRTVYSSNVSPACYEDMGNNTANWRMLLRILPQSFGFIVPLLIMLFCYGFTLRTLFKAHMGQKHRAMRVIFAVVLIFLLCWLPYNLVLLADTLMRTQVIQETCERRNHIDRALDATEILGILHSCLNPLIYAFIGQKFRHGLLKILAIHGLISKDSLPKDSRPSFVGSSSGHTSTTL
Procedure, shortened: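 Stable cell line expressing recombinant human CXCR2 linked to a TEV site and Gal4-VP16. Cells were starved 24 h at 37 °C, 5% CO2, then resuspended at ~200,000 cells/mL. They were given compound in DMSO (concentration-response), stimulated with 80 nM hCXCL1 and incubated overnight at 37 °C. CCF4-AM substrate was then added for 2 h at RT in the dark.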

[3] = Fraction unbound in Han-Wistar SOA rat model brain at 2 mg/kg administered via oral gavage by UPLC/MS/MS analysis; format: ADME, organism-based
[4] = Fraction unbound in Han-Wistar SOA rat model blood at 2 mg/kg administered via oral gavage by UPLC/MS/MS analysis; format: ADME, organism-based
Blood = assay: Dose normalized AUC (0 to 7 hrs) in Han-Wistar SOA rat model blood at 2 mg/kg administered via oral gavage by UPLC/MS/MS analysis; format: ADME, organism-based; conditions: in vivo
Procedure, shortened: (§1)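 Male Han-Wistar rats were given 2 mg/kg by oral gavage as a suspension in DMSO:1% methylcellulose (1:99). Blood (cardiac puncture, EDTA-K2, under isoflurane) and brains were collected at 0.25–7 h. Brain was homogenised in 3-fold PBS, samples were protein-precipitated and quantified by UPLC/MS/MS.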

Brain = assay: Dose normalized AUC (0 to 7 hrs) in Han-Wistar SOA rat model brain at 2 mg/kg administered via oral gavage by UPLC/MS/MS analysis; format: ADME, organism-based; conditions: in vivo; procedure, shortened: as §1
[5] = Unbound brain-to-blood concentration ratio in Han-Wistar SOA rat model at 2 mg/kg administered via oral gavage by UPLC/MS/MS analysis; format: ADME, organism-based; conditions: read-out: K(p,uu,brain)
Procedure, shortened: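 Male Han-Wistar rats given a single 2 mg/kg oral gavage as a suspension in DMSO:1% methylcellulose (1:99). Blood was taken by cardiac puncture under isoflurane at 0.25–7 h, diluted 1:3 with water, and brains were homogenized in 3-fold PBS. Samples were extracted by acetonitrile protein precipitation and quantified by UPLC/MS/MS. Kp = brain DNAUC0-7h/blood DNAUC0-7h; Kp,uu = Kp×Fu,br/Fu,bl.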

[6] = Volume of distribution at steady state in Wistar rat at 0.98 mg/kg, iv measured up to 4 hrs post dose; format: ADME, organism-based; conditions: in vivo, read-out: Vdss
[7] = Elimination half life in Wistar rat at 0.98 mg/kg, iv measured up to 4 hrs post dose; format: ADME, organism-based; conditions: in vivo, read-out: beta t1/2 (converted)
Rattus norvegicus = assay: Dose normalized AUC (0 to infinity) in Wistar rat at 2.41 mg/kg, po measured up to 4 hrs post dose; format: ADME, organism-based; conditions: in vivo
[8] = Oral bioavailability in Wistar rat at 2.41 mg/kg measured up to 4 hrs after dose; format: ADME, organism-based; conditions: in vivo
[9] = Clearance in dog blood at 0.85 mg/kg, iv measured up to 4 hrs post dose; format: ADME, organism-based, Canis lupus familiaris
[10] = Elimination half life in dog at 0.85 mg/kg, iv measured up to 4 hrs post dose; format: ADME, organism-based, Canis lupus familiaris; conditions: in vivo, read-out: beta t1/2 (converted)
Canis familiaris [11] = assay: Dose normalized AUC (0 to infinity) in dog at 0.85 mg/kg, iv measured up to 4 hrs post dose; format: ADME, organism-based, Canis lupus familiaris; conditions: in vivo
[12] = Tmax in dog at 1.29 mg/kg, po measured up to 4 hrs post dose; format: ADME, organism-based, Canis lupus familiaris; conditions: in vivo
[13] = Cmax in dog at 1.29 mg/kg, po measured up to 4 hrs post dose; format: ADME, organism-based, Canis lupus familiaris; set-up: dose 1.29 mg/kg, route oral; conditions: in vivo
Canis familiaris [14] = assay: Dose normalized AUC (0 to infinity) in dog at 1.29 mg/kg, po measured up to 4 hrs post dose; format: ADME, organism-based, Canis lupus familiaris; conditions: in vivo
[15] = biological target: T2, C-C chemokine receptor type 7 (Homo sapiens, UniProt P32248); assay: Agonist activity at CCR7 (unknown origin)
T2 sequence (P32248 whole entry): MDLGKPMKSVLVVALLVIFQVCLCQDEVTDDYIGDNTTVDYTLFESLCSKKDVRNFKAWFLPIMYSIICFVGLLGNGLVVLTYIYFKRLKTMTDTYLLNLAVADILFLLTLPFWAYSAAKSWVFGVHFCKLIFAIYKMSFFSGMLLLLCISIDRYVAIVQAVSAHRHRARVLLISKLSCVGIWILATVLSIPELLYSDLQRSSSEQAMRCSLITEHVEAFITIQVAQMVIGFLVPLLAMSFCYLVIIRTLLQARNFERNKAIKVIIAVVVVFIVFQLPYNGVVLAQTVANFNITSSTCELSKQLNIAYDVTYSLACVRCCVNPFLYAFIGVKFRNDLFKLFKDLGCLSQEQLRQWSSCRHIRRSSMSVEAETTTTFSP
Procedure, shortened: (§2)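 β-arrestin assays run in both agonist and antagonist modes across a panel of 18 CXC and CC chemokine receptors.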

[16] = biological target: T3, C-C chemokine receptor type 9 (Homo sapiens, UniProt P51686); assay: Agonist activity at CCR9 (unknown origin); procedure, shortened: as §2
T3 sequence (P51686 whole entry): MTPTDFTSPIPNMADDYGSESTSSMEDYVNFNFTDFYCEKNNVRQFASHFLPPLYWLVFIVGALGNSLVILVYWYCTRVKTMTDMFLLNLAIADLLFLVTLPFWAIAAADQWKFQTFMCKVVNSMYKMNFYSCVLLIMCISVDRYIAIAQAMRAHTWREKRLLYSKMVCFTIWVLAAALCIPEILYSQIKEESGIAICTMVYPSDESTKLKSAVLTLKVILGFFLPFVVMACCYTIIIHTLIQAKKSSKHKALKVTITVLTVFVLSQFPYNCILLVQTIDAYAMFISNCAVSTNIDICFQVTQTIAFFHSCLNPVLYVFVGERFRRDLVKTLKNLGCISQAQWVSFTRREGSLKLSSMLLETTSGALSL

Chemerin-like receptor 1 = Chemerin-like receptor 1 (Homo sapiens, UniProt Q99788); assay: Agonist activity at CMKLR1 (unknown origin); procedure, shortened: as §2
Chain of Chemerin-like receptor 1 (Q99788 whole entry): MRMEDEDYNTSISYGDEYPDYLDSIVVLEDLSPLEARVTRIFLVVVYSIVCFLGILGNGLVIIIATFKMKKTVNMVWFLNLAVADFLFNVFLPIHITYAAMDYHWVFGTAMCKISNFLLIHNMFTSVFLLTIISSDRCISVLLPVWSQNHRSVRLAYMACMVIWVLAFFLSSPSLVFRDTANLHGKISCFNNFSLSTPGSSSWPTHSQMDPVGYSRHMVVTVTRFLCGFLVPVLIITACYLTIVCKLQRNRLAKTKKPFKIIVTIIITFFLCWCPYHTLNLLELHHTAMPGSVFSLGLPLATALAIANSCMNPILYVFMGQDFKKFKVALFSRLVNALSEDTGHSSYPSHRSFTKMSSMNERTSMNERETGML

[17] = biological target: CX3C chemokine receptor 1 (Homo sapiens, UniProt P49238); assay: Agonist activity at CX3CR1 (unknown origin); procedure, shortened: as §2
Chain of CX3C chemokine receptor 1 (P49238 whole entry): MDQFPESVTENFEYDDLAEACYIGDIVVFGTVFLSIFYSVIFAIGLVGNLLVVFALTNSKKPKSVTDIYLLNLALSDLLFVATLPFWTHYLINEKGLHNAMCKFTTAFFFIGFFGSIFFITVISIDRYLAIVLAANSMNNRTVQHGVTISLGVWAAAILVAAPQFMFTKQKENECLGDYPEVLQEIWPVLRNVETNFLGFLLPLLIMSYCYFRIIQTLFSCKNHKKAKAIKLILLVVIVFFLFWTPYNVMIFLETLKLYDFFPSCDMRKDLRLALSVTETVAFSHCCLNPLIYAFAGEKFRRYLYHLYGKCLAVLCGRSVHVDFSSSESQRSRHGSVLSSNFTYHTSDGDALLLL

[18] = biological target: C-X-C chemokine receptor type 1 (Homo sapiens, UniProt P25024); assay: Agonist activity at CXCR1 (unknown origin)
Chain of C-X-C chemokine receptor type 1 (P25024 whole entry): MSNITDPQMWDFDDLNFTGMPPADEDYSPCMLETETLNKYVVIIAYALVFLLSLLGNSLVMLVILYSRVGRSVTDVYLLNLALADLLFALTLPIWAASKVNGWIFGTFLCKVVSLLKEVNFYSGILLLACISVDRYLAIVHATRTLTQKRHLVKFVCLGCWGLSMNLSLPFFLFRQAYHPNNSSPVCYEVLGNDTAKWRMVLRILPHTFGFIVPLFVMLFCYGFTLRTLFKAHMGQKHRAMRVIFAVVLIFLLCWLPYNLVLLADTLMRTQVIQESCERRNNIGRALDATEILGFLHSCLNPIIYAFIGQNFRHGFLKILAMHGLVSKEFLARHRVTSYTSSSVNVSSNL
Procedure, shortened: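 Part of an 18-receptor CXC/CC chemokine receptor panel, each receptor run in β-arrestin recruitment assays in both agonist and antagonist modes.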

[19] = biological target: T1, C-X-C chemokine receptor type 2; assay: Agonist activity at TEV protease cleavage site linked GAL4-VP16-fused recombinant human CXCR2 expressed in cells assessed as induction of beta-arrestin recruitment by CCF4-AM-fluorescence based FRET assay; format: cell-based
Procedure, shortened: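 Part of an 18-receptor chemokine panel run in agonist and antagonist modes. Stable line carrying human CXCR2 linked to a TEV site and Gal4-VP16 was starved 24 h at 37 °C, 5% CO2, and incubated overnight with compound dispensed in DMSO. CCF4-AM substrate was loaded for 2 h at room temperature in the dark. Read-out was the background-subtracted 460/530 nm ratio, with sigmoidal curve fit.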

[20] = biological target: C-C chemokine receptor type 2 (Homo sapiens, UniProt P41597); assay: Antagonist activity at CCR2 (unknown origin); procedure, shortened: as §2
Chain of C-C chemokine receptor type 2 (P41597 whole entry): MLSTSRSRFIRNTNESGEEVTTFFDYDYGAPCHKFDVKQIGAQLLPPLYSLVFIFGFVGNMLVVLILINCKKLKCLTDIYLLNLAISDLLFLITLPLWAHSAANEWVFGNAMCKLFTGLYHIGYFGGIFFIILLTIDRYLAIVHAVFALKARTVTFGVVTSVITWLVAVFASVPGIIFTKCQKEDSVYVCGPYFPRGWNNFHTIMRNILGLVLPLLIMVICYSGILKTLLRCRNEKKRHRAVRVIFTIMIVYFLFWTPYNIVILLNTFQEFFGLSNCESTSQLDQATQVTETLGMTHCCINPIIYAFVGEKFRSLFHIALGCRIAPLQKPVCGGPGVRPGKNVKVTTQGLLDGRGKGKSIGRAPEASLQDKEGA

[21] = biological target: C-C chemokine receptor type 4 (Homo sapiens, UniProt P51679); assay: Antagonist activity at CCR4 (unknown origin); procedure, shortened: as §2
Chain of C-C chemokine receptor type 4 (P51679 whole entry): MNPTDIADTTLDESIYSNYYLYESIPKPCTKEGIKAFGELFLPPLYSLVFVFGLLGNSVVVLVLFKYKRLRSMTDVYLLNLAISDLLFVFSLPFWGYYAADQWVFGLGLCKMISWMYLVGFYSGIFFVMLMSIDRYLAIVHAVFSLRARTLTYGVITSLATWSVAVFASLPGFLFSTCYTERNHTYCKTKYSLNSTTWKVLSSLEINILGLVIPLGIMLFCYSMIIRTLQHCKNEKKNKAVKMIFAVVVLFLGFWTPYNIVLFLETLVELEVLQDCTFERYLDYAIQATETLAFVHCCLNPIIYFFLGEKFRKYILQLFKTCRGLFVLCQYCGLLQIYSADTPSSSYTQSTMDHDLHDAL

[22] = biological target: C-C chemokine receptor type 5 (Homo sapiens, UniProt P51681); assay: Antagonist activity at CCR5 (unknown origin); procedure, shortened: as §2
Chain of C-C chemokine receptor type 5 (P51681 whole entry): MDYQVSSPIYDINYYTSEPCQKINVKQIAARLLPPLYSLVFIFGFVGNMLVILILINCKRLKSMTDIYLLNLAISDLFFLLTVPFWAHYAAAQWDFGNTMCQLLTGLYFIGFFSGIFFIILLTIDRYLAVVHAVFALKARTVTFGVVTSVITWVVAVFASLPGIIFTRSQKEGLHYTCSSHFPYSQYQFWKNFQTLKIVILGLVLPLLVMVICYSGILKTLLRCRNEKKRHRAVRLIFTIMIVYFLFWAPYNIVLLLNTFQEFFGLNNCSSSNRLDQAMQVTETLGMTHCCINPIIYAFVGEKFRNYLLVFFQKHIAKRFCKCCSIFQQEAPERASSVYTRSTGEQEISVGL

[23] = biological target: T2, C-C chemokine receptor type 7; assay: Antagonist activity at CCR7 (unknown origin); procedure, shortened: as §2
[24] = biological target: C-C chemokine receptor type 8 (Homo sapiens, UniProt P51685); assay: Antagonist activity at CCR8 (unknown origin); procedure, shortened: as §2
Chain of C-C chemokine receptor type 8 (P51685 whole entry): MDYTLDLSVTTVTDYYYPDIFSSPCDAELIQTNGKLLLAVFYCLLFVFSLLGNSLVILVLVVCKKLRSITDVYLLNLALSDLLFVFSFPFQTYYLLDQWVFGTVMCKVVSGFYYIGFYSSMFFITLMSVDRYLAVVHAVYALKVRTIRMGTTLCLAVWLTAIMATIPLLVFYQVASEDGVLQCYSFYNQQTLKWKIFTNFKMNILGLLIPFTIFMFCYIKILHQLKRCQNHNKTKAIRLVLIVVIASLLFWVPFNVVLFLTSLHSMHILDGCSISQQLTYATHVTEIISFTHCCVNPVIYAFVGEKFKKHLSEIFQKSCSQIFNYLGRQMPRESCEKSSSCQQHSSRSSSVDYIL

[25] = biological target: T3, C-C chemokine receptor type 9; assay: Antagonist activity at CCR9 (unknown origin); procedure, shortened: as §2
[26] = biological target: C-X-C chemokine receptor type 5 (Homo sapiens, UniProt P32302); assay: Antagonist activity at CXCR5 (unknown origin); procedure, shortened: as §2
Chain of C-X-C chemokine receptor type 5 (P32302 whole entry): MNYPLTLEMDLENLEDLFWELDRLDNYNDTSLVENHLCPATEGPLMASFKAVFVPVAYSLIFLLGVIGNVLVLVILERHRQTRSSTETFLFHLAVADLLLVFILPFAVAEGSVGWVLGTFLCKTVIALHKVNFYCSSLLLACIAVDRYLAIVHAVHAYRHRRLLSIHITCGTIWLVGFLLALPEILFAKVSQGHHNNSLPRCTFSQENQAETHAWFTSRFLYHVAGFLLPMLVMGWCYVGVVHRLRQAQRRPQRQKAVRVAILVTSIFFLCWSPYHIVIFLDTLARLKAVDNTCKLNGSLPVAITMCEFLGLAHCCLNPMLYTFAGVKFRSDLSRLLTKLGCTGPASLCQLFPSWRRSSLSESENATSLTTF

[27] = biological target: C-X-C chemokine receptor type 6 (Homo sapiens, UniProt O00574); assay: Antagonist activity at CXCR6 (unknown origin); procedure, shortened: as §2
Chain of C-X-C chemokine receptor type 6 (O00574 whole entry): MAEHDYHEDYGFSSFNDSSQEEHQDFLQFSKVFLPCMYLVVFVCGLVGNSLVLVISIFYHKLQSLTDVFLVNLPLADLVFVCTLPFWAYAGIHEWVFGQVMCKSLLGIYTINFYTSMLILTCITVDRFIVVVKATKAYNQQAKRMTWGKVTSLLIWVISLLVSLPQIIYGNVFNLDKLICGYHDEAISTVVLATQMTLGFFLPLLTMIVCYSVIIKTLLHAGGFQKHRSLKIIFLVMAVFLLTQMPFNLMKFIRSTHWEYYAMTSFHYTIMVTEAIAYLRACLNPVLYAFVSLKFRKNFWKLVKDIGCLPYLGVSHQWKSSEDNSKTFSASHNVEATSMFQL

Structure (SMILES): CC1=CCC[C@H]1NC(=O)Nc1ccc(Cl)c(S(=O)(=O)[C@@]2(C)CCOC2)c1O
- CLH [1]: 1.8 mL/min/g
- IC50 [2]: 0.0052 µM
- fraction unbound [3]: 0.123
- fraction unbound [4]: 0.027
- AUC/dose (Blood): 651 ng·h/mL/mg/kg
- AUC/dose (Brain): 87.7 ng·h/g/mg/kg
- Kp uu [5]: 0.63
- Vd [6]: 2.1 L/kg
- half-life [7]: 4.3 h
- AUC/dose (Rattus norvegicus): 860 ng·h/mL/mg/kg
- bioavailability [8]: 47%
- clearance [9]: 5.6 mL/min/kg
- half-life [10]: 3.6 h
- AUC/dose (Canis familiaris [11]): 2996 ng·h/mL/mg/kg
- Tmax [12]: 1.1 h
- Cmax [13]: 728 ng/mL
- AUC/dose (Canis familiaris [14]): 2298 ng·h/mL/mg/kg
- EC50 [15]: > 10 µM
- EC50 [16]: > 10 µM
- EC50 (Chemerin-like receptor 1): > 10 µM
- EC50 [17]: > 10 µM
- EC50 [18]: > 10 µM
- EC50 [19]: > 10 µM
- IC50 [20]: > 10 µM
- IC50 [21]: > 10 µM
- IC50 [22]: > 10 µM
- IC50 [23]: > 10 µM
- IC50 [24]: > 10 µM
- IC50 [25]: > 10 µM
- IC50 [26]: > 10 µM
- IC50 [27]: > 10 µM
